Results published in ChEMBL document CHEMBL1141997, “The discovery and synthesis of novel adenosine receptor (A(2A)) antagonists” (Bioorg Med Chem Lett, 2005).

Assay: Inhibition constant against Adenosine A2a receptor
Procedure, shortened: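 Membranes from HEK cells expressing human A2A receptor, incubated with 1 nM [3H]SCH-58261 and 10 test concentrations. Buffer: phosphate-buffered saline with 10 mM MgCl2, 0.04% methyl cellulose, adenosine deaminase and 4% DMSO. Incubation 60 min at 23 °C, then filtration and washes with cold water. Nonspecific binding defined with CGS-15943. Duplicates, each compound tested twice. IC50 from one-site fit, Ki by Cheng–Prusoff.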

| Ki | SMILES |
| --- | --- |
| 2.6 nM | Cc1ccc2c(c1)-c1nc(N)nc(-c3ccc(CO)o3)c1C2 |
| 4.2 nM | Cc1ccc2c(c1)-c1nc(N)nc(C3CCC(Br)O3)c1C2 (stereo not given) |
| 2.6 nM | CCc1ccc2c(c1)-c1nc(N)nc(-c3ccc(Br)o3)c1C2 |
| 56.9 nM | Cc1ccc2c(c1)-c1nc(N)nc(-c3ccncc3)c1C2 |
| 1.6 nM | COc1ccc2c(c1)-c1nc(N)nc(-c3ccc(Br)o3)c1C2 |
| 40.5 nM | Nc1nc(-c2ccccc2)c2[nH]c3ccccc3c2n1 |
| 8.1 nM | CC(C)(C)c1ccc2c(c1)-c1nc(N)nc(-c3ccc(Br)o3)c1C2 |
| 9 nM | Nc1nc(-c2ccccc2)c2oc3ccccc3c2n1 |
| 172 nM | Nc1nc(-c2ccccc2)c2c(n1)-c1ccccc1CC2 |
| 1 nM | Nc1nc(-c2ccc(Br)o2)c2c(n1)-c1cc(Cl)ccc1C2 |
| 3.9 nM | Nc1nc(-c2ccc(Br)o2)c2c(n1)-c1cc(N3CCCC3)ccc1C2 |
| 11 nM | Cc1ccc2c(c1)-c1nc(N)nc(-c3ccccc3)c1C2 |
| 0.8 nM | CC(C)c1ccc2c(c1)-c1nc(N)nc(-c3ccc(Br)o3)c1C2 |
| 6.7 nM | Cc1ccc2c(c1)-c1nc(N)nc(-c3ccco3)c1C2 |
| 7.1 nM | Cc1ccc2c(c1)-c1nc(N)nc(-c3ccc(C)o3)c1C2 |
| 4.2 nM | Cc1ccc2c(c1)-c1nc(N)nc(-c3ccc(Br)o3)c1C2 |
| 168 nM | Nc1nc(-c2ccccc2)c2c(n1)-c1ccccc1C2O (stereo not given) |
| 10.9 nM | Nc1nc(-c2ccc(Br)o2)c2c(n1)-c1cc(-c3ccccc3)ccc1C2 |
| 154 nM | Cc1ccc2c(c1)-c1nc(N)nc(-c3ccccn3)c1C2 |
| 1.7 nM | Nc1nc(-c2ccccc2)c2c(n1)-c1ccccc1C2=O |
